31 compounds from ChEMBL document CHEMBL1124220 (J Med Chem, 1988) can be followed below.

What all share (type): functional
The species entered for one test is Oryctolagus cuniculus. Description: In vitro agonist angiotensin II like activity was measured in the rabbit aorta strip assay. The gist of the method:
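Isolated rabbit aortic strips in vitro. Agonist (AII-like) activity expressed as percent of the activity of AII.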

Test [1] has as its system Rattus norvegicus. Description: In vivo agonist angiotensin II like activity was measured in rat blood pressure assay. Set-up: concentration or dose not given beside the values. The gist of the method: (§1)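 Rat blood pressure in vivo. Residual AII-like activity read as the pressor rise (mmHg) after a 1-μg intravenous bolus of compound. Mean of at least five tests with standard error.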

For test [2], the system named is Rattus norvegicus. As to the kind of experiment: In vivo agonist angiotensin II like activity was measured in rat blood pressure increase by a 1 ug iv injection. The gist of the method: as §1
For test [3], the system named is Rattus norvegicus. As to the kind of experiment: Antagonist activity ID50 was measured in vivo in the rat blood pressure assay. The gist of the method: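 Rat blood pressure in vivo, 250-g rats, compound given by infusion. AII dose-response curves measured before and during the infusion. ID50 expressed as ng/rat per min. Mean of at least five tests with standard error.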

Starred links: 1 amine or outer side, 2 acyl side, 3 side chain; linkers in the order of their positions; H or OH if unused. Non-standard residues stand in square brackets, D forms with d. Residues, ends and D or L forms follow the SMILES beside them. Ala(imidazol-2-yl) = N[C@@H](Cc1ncc[nH]1)C(=O)O; X2 = O=C([C@H](CCc1ncc[nH]1)N[*:1])[*:2]; Phe(4-NH2) = Nc1ccc(C[C@H](N)C(=O)O)cc1; 3Thi = N[C@@H](Cc1ccsc1)C(=O)O; Aib = CC(C)(N)C(=O)O; Sar = CNCC(=O)O

The compound `CC[C@H](C)[C@H](NC(=O)[C@@H]1CCCN1C(=O)[C@@H](Cc1c[nH]cn1)NC(=O)[C@@H](NC(=O)[C@H](Cc1ccc(O)cc1)NC(=O)[C@@H](NC(=O)[C@H](CCCN=C(N)N)NC(=O)CNC)C(C)C)[C@@H](C)CC)C(=O)O` displayed an Activity in the test listed under Oryctolagus cuniculus of 0%. The compound `CC[C@H](C)[C@H](NC(=O)[C@H](Cc1ccc(O)cc1)NC(=O)[C@@H](NC(=O)[C@H](N)CCCCN)C(C)C)C(=O)N[C@@H](Cc1c[nH]cn1)C(=O)N1CCC[C@H]1C(=O)N[C@@H](Cc1ccccc1)C(=O)O` showed an Activity in the test with Rattus norvegicus [1] of 23%. On the same count and under the same terms, the value for `CC[C@H](C)[C@H](NC(=O)[C@H](Cc1ccc(O)cc1)NC(=O)[C@@H](NC(=O)[C@@H](N)CCCN)C(C)C)C(=O)N[C@@H](Cc1c[nH]cn1)C(=O)N1CCC[C@H]1C(=O)N[C@@H](Cc1ccccc1)C(=O)O` was 3%; that for `CC[C@H](C)[C@H](NC(=O)[C@H](Cc1ccc(O)cc1)NC(=O)[C@@H](NC(=O)[C@H](N)CCCN)C(C)C)C(=O)N[C@@H](Cc1c[nH]cn1)C(=O)N1CCC[C@H]1C(=O)N[C@@H](Cc1ccccc1)C(=O)O` was 23%. On the same count and under the same terms, with `CC[C@H](C)[C@H](NC(=O)[C@H](Cc1ccc(O)cc1)NC(=O)[C@@H](NC(=O)[C@H](CCCN=C(N)N)NC(=O)[C@@H](N)CC(=O)O)C(C)C)C(=O)N[C@@H](Cc1cncn1C)C(=O)N1CCC[C@H]1C(=O)N[C@@H](Cc1ccccc1)C(=O)O` the figure was 0.05%.

`CC[C@H](C)[C@H](NC(=O)[C@@H]1CCCN1C(=O)[C@H](Cc1c[nH]cn1)NC(=O)[C@@H](NC(=O)[C@H](Cc1ccc(O)cc1)NC(=O)[C@@H](NC(=O)[C@H](CCCNC(N)=O)NC(=O)CNC)C(C)C)[C@@H](C)CC)C(=O)O`: the BP increase with Rattus norvegicus [2] worked out at 25 mmHg. For the same compound, the Activity in the test listed under Oryctolagus cuniculus is 0%. In turn, `CC[C@H](N)C(=O)N[C@H](C(=O)N[C@@H](Cc1ccc(O)cc1)C(=O)N[C@H](C(=O)N[C@@H](Cc1c[nH]cn1)C(=O)N1CCC[C@H]1C(=O)N[C@@H](Cc1ccccc1)C(=O)O)[C@@H](C)CC)C(C)C` gave an Activity in the test on Rattus norvegicus [1] of 0.92%.

With `CC[C@H](C)[C@H](NC(=O)[C@H](Cc1ccc(O)cc1)NC(=O)[C@@H](NC(=O)[C@@H](N)CCCCN)C(C)C)C(=O)N[C@@H](Cc1c[nH]cn1)C(=O)N1CCC[C@H]1C(=O)N[C@@H](Cc1ccccc1)C(=O)O`, in the test on Rattus norvegicus [1], the Activity came to 3%. In the test with Rattus norvegicus [2], `CC[C@H](C)[C@H](NC(=O)[C@@H]1CCCN1C(=O)[C@H](Cc1c[nH]cn1)NC(=O)[C@@H](NC(=O)[C@H](Cc1ccc(O)cc1)NC(=O)[C@@H](NC(=O)[C@@H](N)CCCN=C(N)N)C(C)C)[C@@H](C)CC)C(=O)O` showed a BP increase of 5 mmHg. The ID50 in the test on Rattus norvegicus [3] is 200 ng min-1 rat-1. The compound further returned an Activity in the test filed under Oryctolagus cuniculus of 0%. Compound `CC[C@H](C)[C@H](NC(=O)[C@H](Cc1ccc(O)cc1)NC(=O)[C@@H](NC(=O)[C@@H](C)N)C(C)C)C(=O)N[C@@H](Cc1c[nH]cn1)C(=O)N1CCC[C@H]1C(=O)N[C@@H](Cc1ccccc1)C(=O)O` gave an Activity with Rattus norvegicus [1] of 48%. Still for that read-out and setting: with `CC[C@H](C)[C@H](NC(=O)[C@H](Cc1ccc(O)cc1)NC(=O)[C@@H](NC(=O)[C@H](C)N)C(C)C)C(=O)N[C@@H](Cc1c[nH]cn1)C(=O)N1CCC[C@H]1C(=O)N[C@@H](Cc1ccccc1)C(=O)O` the figure was 3%; with `CC[C@H](C)[C@H](NC(=O)[C@H](Cc1ccc(O)cc1)NC(=O)[C@@H](NC(=O)[C@H](N)CCCCN=C(N)N)C(C)C)C(=O)N[C@@H](Cc1c[nH]cn1)C(=O)N1CCC[C@H]1C(=O)N[C@@H](Cc1ccccc1)C(=O)O`, 11%. In the test listed under Oryctolagus cuniculus, `CC[C@H](C)[C@H](NC(=O)[C@@H]1CCCN1C(=O)[C@H](Cc1c[nH]cn1)NC(=O)[C@@H](NC(=O)[C@H](Cc1ccc(O)cc1)NC(=O)[C@@H](NC(=O)[C@H](C)N)C(C)C)[C@@H](C)CC)C(=O)O` displayed an Activity of 0%. On to `CC[C@H](C)[C@H](NC(=O)[C@H](Cc1ccc(O)cc1)NC(=O)[C@@H](NC(=O)[C@@H](C)NC)C(C)C)C(=O)N[C@@H](Cc1c[nH]cn1)C(=O)N1CCC[C@H]1C(=O)N[C@@H](Cc1ccccc1)C(=O)O`, for which the BP increase in the test with Rattus norvegicus [2] is 85 mmHg. In the test listed under Oryctolagus cuniculus, this compound displayed an Activity of 1.4%. `CC[C@H](C)[C@H](NC(=O)[C@H](Cc1ccc(O)cc1)NC(=O)[C@@H](NC(=O)[C@H](CCCN=C(N)N)NC(=O)[C@@H](N)CC(=O)O)C(C)C)C(=O)N[C@@H](Cc1cn(C)cn1)C(=O)N1CCC[C@H]1C(=O)N[C@@H](Cc1ccccc1)C(=O)O` showed an Activity in the test on Rattus norvegicus [1] of 5%. The same measure, in the same setting: the value for `CC[C@H](C)[C@H](NC(=O)[C@H](Cc1ccc(O)cc1)NC(=O)[C@@H](NC(=O)[C@H](CCCN=C(N)N)NC(=O)[C@@H](N)CC(=O)O)C(C)C)C(=O)N[C@@H](C)C(=O)N1CCC[C@H]1C(=O)N[C@@H](Cc1ccccc1)C(=O)O` (H-DRVYIAPF-OH) was 0.8%; that for `CC[C@H](C)[C@H](NC(=O)[C@H](Cc1ccc(O)cc1)NC(=O)[C@@H](NC(=O)[C@H](CCCN=C(N)N)NC(=O)[C@@H](N)CC(=O)O)C(C)C)C(=O)N[C@@H](Cc1ccccc1)C(=O)N1CCC[C@H]1C(=O)N[C@@H](Cc1ccccc1)C(=O)O` (H-DRVYIFPF-OH) was 5.1%. Compound `CC[C@H](C)[C@H](NC(=O)[C@H](Cc1ccc(O)cc1)NC(=O)[C@@H](NC(=O)[C@H](CCCN=C(N)N)NC(=O)[C@@H](N)CC(=O)O)C(C)C)C(=O)N[C@@H](CCCCN)C(=O)N1CCC[C@H]1C(=O)N[C@@H](Cc1ccccc1)C(=O)O` (H-DRVYIKPF-OH) registered an Activity in the test with Rattus norvegicus [2] of 0.1%. Consider `CC[C@H](C)[C@H](NC(=O)[C@H](Cc1ccc(O)cc1)NC(=O)[C@@H](NC(=O)[C@H](CCCN=C(N)N)NC(=O)[C@@H](N)CC(=O)O)C(C)C)C(=O)N[C@@H](Cc1ccsc1)C(=O)N1CCC[C@H]1C(=O)N[C@@H](Cc1ccccc1)C(=O)O` (H-DRVYI[3Thi]PF-OH), for which the Activity in the test with Rattus norvegicus [1] was 19.3%. Still for that read-out and setting: the value for `CC[C@H](C)[C@H](NC(=O)[C@H](Cc1ccc(O)cc1)NC(=O)[C@@H](NC(=O)[C@H](CCCN=C(N)N)NC(=O)[C@@H](N)CC(=O)O)C(C)C)C(=O)N[C@@H](Cc1ncc[nH]1)C(=O)N1CCC[C@H]1C(=O)N[C@@H](Cc1ccccc1)C(=O)O` (H-DRVYI[Ala(imidazol-2-yl)]PF-OH) was 0.4%; that for `CC[C@H](C)[C@H](NC(=O)[C@H](Cc1ccc(O)cc1)NC(=O)[C@@H](NC(=O)[C@H](CCCN=C(N)N)NC(=O)[C@@H](N)CC(=O)O)C(C)C)C(=O)N[C@@H](Cc1ccc(N)cc1)C(=O)N1CCC[C@H]1C(=O)N[C@@H](Cc1ccccc1)C(=O)O` (H-DRVYI[Phe(4-NH2)]PF-OH) was 0.05%. Compound `CC[C@H](C)[C@H](NC(=O)[C@H](Cc1ccc(O)cc1)NC(=O)[C@@H](NC(=O)[C@H](CCCN=C(N)N)NC(=O)[C@@H](N)CC(=O)O)C(C)C)C(=O)N[C@@H](CCc1ncc[nH]1)C(=O)N1CCC[C@H]1C(=O)N[C@@H](Cc1ccccc1)C(=O)O` (H-DRVYI[X2]PF-OH) returned an Activity in the test on Rattus norvegicus [1] of 0.05%.

Regarding `CC[C@H](C)[C@H](NC(=O)[C@H](Cc1ccc(O)cc1)NC(=O)[C@@H](NC(=O)[C@H](CCCN=C(N)N)NC(=O)[C@@H](N)CC(N)=O)C(C)C)C(=O)N[C@@H](Cc1c[nH]cn1)C(=O)N1CCC[C@H]1C(=O)N[C@@H](Cc1ccccc1)C(=O)O` (H-NRVYIHPF-OH), in the test with Rattus norvegicus [1], the Activity stood at 4%.

In turn, `CC[C@H](C)[C@H](NC(=O)[C@H](Cc1ccc(O)cc1)NC(=O)[C@@H](NC(=O)C(C)(C)N)C(C)C)C(=O)N[C@@H](Cc1c[nH]cn1)C(=O)N1CCC[C@H]1C(=O)N[C@@H](Cc1ccccc1)C(=O)O` (H-[Aib]VYIHPF-OH) had a BP increase in the test on Rattus norvegicus [2] of 60 mmHg. The compound further displayed an Activity in the test listed under Oryctolagus cuniculus of 0%. On to `CC[C@H](C)[C@H](NC(=O)[C@@H]1CCCN1C(=O)[C@H](Cc1c[nH]cn1)NC(=O)[C@@H](NC(=O)[C@H](Cc1ccc(O)cc1)NC(=O)[C@@H](NC(=O)C(C)(C)N)C(C)C)[C@@H](C)CC)C(=O)O` (H-[Aib]VYIHPI-OH), for which the Activity in the test listed under Oryctolagus cuniculus was found to be 0%.

In the case of `CC[C@H](C)[C@H](NC(=O)[C@H](Cc1ccc(O)cc1)NC(=O)[C@@H](NC(=O)[C@H](CCCN=C(N)N)NC(=O)CNC)C(C)C)C(=O)N[C@@H](CC(=O)O)C(=O)N1CCC[C@H]1C(=O)N[C@H](C(=O)O)[C@@H](C)O` (H-[Sar]RVYIDPT-OH), the Activity in the test filed under Oryctolagus cuniculus was found to be 0%. Same read-out and setting: the value for `CC[C@H](C)[C@H](NC(=O)[C@H](Cc1ccc(O)cc1)NC(=O)[C@@H](NC(=O)[C@H](CCCN=C(N)N)NC(=O)CNC)C(C)C)C(=O)N[C@@H](Cc1c[nH]cn1)C(=O)N1CCC[C@H]1C(=O)N[C@H](C(=O)O)[C@@H](C)O` (H-[Sar]RVYIHPT-OH) was 0.6%. Still for that read-out and setting: the value for `CC[C@H](C)[C@H](NC(=O)[C@@H]1CCCN1C(=O)[C@H](CCCCN)NC(=O)[C@@H](NC(=O)[C@H](Cc1ccc(O)cc1)NC(=O)[C@@H](NC(=O)[C@H](CCCN=C(N)N)NC(=O)CNC)C(C)C)[C@@H](C)CC)C(=O)O` (H-[Sar]RVYIKPI-OH) was 0%; that for `CC[C@H](C)[C@H](NC(=O)[C@H](Cc1ccc(O)cc1)NC(=O)[C@@H](NC(=O)CN(C)C(=O)CNC)C(C)C)C(=O)N[C@@H](Cc1c[nH]cn1)C(=O)N1CCC[C@H]1C(=O)N[C@H](C(=O)O)[C@@H](C)O` (H-[Sar][Sar]VYIHPT-OH) was 0%.

For the compound `CC[C@H](C)[C@H](NC(=O)[C@H](Cc1ccc(O)cc1)NC(=O)[C@@H](NC(=O)[C@@H](N)CCCN=C(N)N)C(C)C)C(=O)N[C@@H](Cc1c[nH]cn1)C(=O)N1CCC[C@H]1C(=O)N[C@@H](Cc1ccccc1)C(=O)O` (stereo in doubt; 5), the Activity in the test with Rattus norvegicus [1] was 15%; in the test listed under Oryctolagus cuniculus, 47.4%.

Turning to `CC[C@H](C)[C@H](NC(=O)[C@H](Cc1ccc(O)cc1)NC(=O)[C@@H](NC(=O)[C@@H](N)CCCN=C(N)N)C(C)C)C(=O)N[C@@H](Cc1c[nH]cn1)C(=O)N1CCC[C@H]1C(=O)N[C@@H](Cc1ccccc1)C(=O)O` (stereo in doubt; 6), the Activity in the test on Rattus norvegicus [1] turned out to be 33.3%; in the test listed under Oryctolagus cuniculus, 43.3%.
